Results published in ChEMBL document CHEMBL2062497, “Syntheses and in vitro evaluation of decalinvesamicol analogues as potential imaging probes for vesicular acetylcholine transporter (VAChT)” (Bioorg Med Chem, 2012).

Experiments:
[1] = target: T1, Vesicular acetylcholine transporter (Rattus norvegicus, UniProt Q62666); test: Binding affinity to VAChT in rat cerebral membrane; type: cell membranes
T1 sequence (Q62666 whole entry): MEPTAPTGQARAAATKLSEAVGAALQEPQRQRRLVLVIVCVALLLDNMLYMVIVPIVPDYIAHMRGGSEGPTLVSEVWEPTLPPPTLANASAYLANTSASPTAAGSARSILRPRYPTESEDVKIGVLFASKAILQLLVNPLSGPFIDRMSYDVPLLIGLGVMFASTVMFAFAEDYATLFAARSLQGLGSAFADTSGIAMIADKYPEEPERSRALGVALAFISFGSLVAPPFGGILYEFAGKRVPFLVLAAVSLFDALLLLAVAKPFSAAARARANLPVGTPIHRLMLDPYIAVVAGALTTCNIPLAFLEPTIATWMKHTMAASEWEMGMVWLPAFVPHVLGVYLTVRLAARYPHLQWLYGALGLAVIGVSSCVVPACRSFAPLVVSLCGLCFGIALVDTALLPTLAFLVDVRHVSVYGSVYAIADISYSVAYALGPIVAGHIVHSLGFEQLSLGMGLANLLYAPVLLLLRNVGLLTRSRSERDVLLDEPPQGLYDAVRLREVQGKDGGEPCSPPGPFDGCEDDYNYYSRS

[2] = Displacement of [3H]DTG from sigma2 receptor in Sprague-Dawley rat liver membrane after 90 mins by liquid scintillation counting in presence of pentazocine; type: cell membranes
Method in brief: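 Sigma-2 assay: rat liver membranes (male Sprague-Dawley) with [3H]DTG (Kd 22.3 nM) plus pentazocine to mask sigma-1. Displacers at 1.0×10^-10–10^-5 M in 50 mM Tris-HCl pH 7.8, quadruplicate. Incubated 37 °C for 90 min, then filtered and scintillation counted. Three independent experiments; Ki via IC50/(1 + C/Kd).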

[3] = target: T1, Vesicular acetylcholine transporter; test: Displacement of (-)-[3H]vesamicol from VAChT in Sprague-Dawley rat cerebral membrane after 60 mins by liquid scintillation counting in presence of DTG
[4] = target: Sigma non-opioid intracellular receptor 1 (Rattus norvegicus, UniProt Q9R0C9); test: Displacement of (+)-[3H]pentazocine from sigma1 receptor in Sprague-Dawley rat cerebral membrane after 90 mins by liquid scintillation counting
Sigma non-opioid intracellular receptor 1, sequence (Q9R0C9 whole entry): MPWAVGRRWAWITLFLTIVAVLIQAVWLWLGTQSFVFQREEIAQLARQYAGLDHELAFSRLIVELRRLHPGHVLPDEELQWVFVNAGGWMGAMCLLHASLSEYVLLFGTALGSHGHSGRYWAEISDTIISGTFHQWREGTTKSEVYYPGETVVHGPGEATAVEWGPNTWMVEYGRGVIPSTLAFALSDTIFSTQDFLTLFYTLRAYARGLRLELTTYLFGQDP

[5] = target: T1, Vesicular acetylcholine transporter; test: Displacement of [125I]O-iodo-trans-decalinvesamicol from VAChT in Sprague-Dawley rat cerebral membrane after 1 hr by gamma counting
Method in brief: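 Male Sprague-Dawley cerebral membranes were incubated with 5 nM radioiodinated tracer and each ligand at 10^-10–10^-5 M in 50 mM Tris-HCl pH 7.8, quadruplicate. Nonspecific binding was taken with excess unlabelled ligand. Incubation was 37 °C for 1 h, then ice quench, PEI-soaked filter harvest and gamma counting.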

[6] = n-octanol-water partition coefficient, log P at 0.51 MBq after 5 mins by gamma counting; type: physicochemical
Method in brief: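 Tracer (0.51 MBq) partitioned between n-octanol and 0.1 M phosphate buffer pH 7.4 (n = 4). Vortexed 5 min at room temperature, then centrifuged 10 min at 2000g. Four samples per layer were gamma counted. logP = log10(octanol/aqueous radioactivity). Three independent experiments.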

[7] = target: T1, Vesicular acetylcholine transporter; test: Binding affinity to VAChT in Sprague-Dawley rat cerebral membrane after 1 hr by gamma counting in presence of haloperidol
Method in brief: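 Saturation binding of [¹²⁵I]-labelled radioligand (0.1–10 nM) to cerebral membranes from male 8-week Sprague-Dawley rats (sucrose homogenate, differential centrifugation), with 100 nM haloperidol masking σ receptors. Incubated in 50 mM Tris–HCl pH 7.8 for 1 h at 37 °C, in quadruplicate. Filtered and washed, then gamma counted. Specific binding is total minus nonspecific; Kd and Bmax come from the saturation curve and Scatchard plot.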

Brain = test: Drug uptake in Sprague-Dawley rat brain at 185 kBq, iv at 10 mins by gamma counting; type: ADME, organism-based; conditions: in vivo
Method in brief: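 Male Sprague-Dawley rats (8 weeks, 250–300 g, n = 4) got radioiodinated tracer, 185 kBq, by tail-vein injection. Sacrificed at 10 min. Whole brains were weighed and gamma counted, expressed as %ID/g.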

Structure (SMILES) | Ki [2] [nM] | Ki [5] [nM] | also measured
O[C@@H]1CCCCC1N1CCC(c2ccccc2[125I])CC1 (some centres not stated) |  |  | Kd [1]: 17.4 nM
OC1CCCCC1N1CCC(c2ccccc2)CC1 (configuration not stated) | 86.7 |  | 
OC1C[C@@H]2CCCC[C@H]2CC1N1CCC(c2ccccc2I)CC1 (relative stereo) | 119 | 28.6 | Ki [3]: 20.5 nM; Ki [4]: 242 nM
OC1C[C@@H]2CCCC[C@H]2CC1N1CCC(c2ccccc2Br)CC1 (relative stereo) | 138 | 9.3 | Ki [3]: 13.8 nM; Ki [4]: 151 nM
OC1C[C@@H]2CCCC[C@H]2CC1N1CCC(c2ccccc2)CC1 (relative stereo) | 68.3 |  | Ki [4]: 74.1 nM
OC1C[C@@H]2CCCC[C@H]2CC1N1CCC(c2ccccc2[125I])CC1 (relative stereo) |  |  | logP at 5 min [6]: 2.46; Kd [7]: 1.73 nM; Drug uptake (Brain): 0.45 % ID/g
CC(C)=CCN1CC[C@]2(C)c3cc(O)ccc3C[C@H]1[C@H]2C [(+)-PENTAZOCINE] |  | > 10000 | 
Cc1ccccc1NC(=N)Nc1ccccc1C [DITOLYLGUANIDINE] | 31.7 | 1130 | 
O=C(CCCN1CCC(O)(c2ccc(Cl)cc2)CC1)c1ccc(F)cc1 [HALOPERIDOL] | 51.6 |  | 
O=C(c1ccc(F)cc1)C1CCN(CCn2c(=O)[nH]c3ccccc3c2=O)CC1 [KETANSERIN] |  | > 10000 | 
NC[C@H](O)c1ccc(O)c(O)c1 [NOREPINEPHRINE] |  | > 10000 | 
O=C(CCCN1CCC2(CC1)C(=O)NCN2c1ccccc1)c1ccc(F)cc1 [SPIPERONE] |  | 1030 | 
